# Reference: ChEMBL document CHEMBL1152161, “A facile synthesis, antibacterial, and antitubercular studies of some piperidin-4-one and tetrahydropyridine derivatives” (2008)
# Active and inactive are the calls of the source. No cut-off for these calls is given here.
# System: Staphylococcus aureus
# Test: Antibacterial activity against methicillin-resistant Staphylococcus aureus by broth micro dilution method
# Type: functional
# Summary of the method: (§1)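 MIC90 was determined by broth microdilution following NCCLS methods. Linezolid and trovafloxacin were run as positive controls, with DMSO as the negative control. Compounds were tested up to a top concentration of 128.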
row,SMILES,MIC90 [µg/mL]
1,CCOC(=O)C1=C(OS(=O)(=O)c2cccc([N+](=O)[O-])c2)CC(c2ccccc2)N(C(=O)CCl)C1c1ccccc1 (centres undefined),128

# System: Enterococcus faecalis
# Test: Antibacterial activity against Enterococcus faecalis by broth micro dilution method
# Type: functional
# Summary of the method: (§2)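 MIC90 was found by broth microdilution following NCCLS methods. Compounds were tested up to a top concentration of […]. Linezolid and trovafloxacin served as positive controls and DMSO as the negative control.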
row,SMILES,MIC90 [µg/mL]
1,CCOC(=O)C1=C(OS(=O)(=O)c2cccc([N+](=O)[O-])c2)CC(c2ccccc2)N(C(=O)CCl)C1c1ccccc1 (centres undefined),128

# System: Staphylococcus aureus
# Test: Antibacterial activity against Staphylococcus aureus at 128 ug/mL by broth micro dilution method
# Type: functional, organism-based
row,SMILES,Activity
1,C=Cc1ccc(S(=O)(=O)OC2=C(C(=O)OCC)C(c3ccccc3)N(C(=O)CCl)C(c3ccccc3)C2)cc1 (centres undefined),inactive
2,CCOC(=O)C1=C(OS(=O)(=O)c2cccc([N+](=O)[O-])c2)CC(c2ccccc2)N(C(=O)CCl)C1c1ccccc1 (centres undefined),inactive
3,COc1cc(OC)cc(C2CC(=O)C(C)C(c3cc(OC)cc(OC)c3)N2C(=O)Cn2cnc3ccccc32)c1 (centres undefined),inactive

# System: Staphylococcus aureus
# Test: Antibacterial activity against methicillin-resistant Staphylococcus aureus at 128 ug/mL by broth micro dilution method
# Type: functional, organism-based
# Summary of the method: as §1
row,SMILES,Activity
1,C=Cc1ccc(S(=O)(=O)OC2=C(C(=O)OCC)C(c3ccccc3)N(C(=O)CCl)C(c3ccccc3)C2)cc1 (centres undefined),inactive
2,COc1cc(OC)cc(C2CC(=O)C(C)C(c3cc(OC)cc(OC)c3)N2C(=O)Cn2cnc3ccccc32)c1 (centres undefined),inactive

# System: Staphylococcus epidermidis
# Test: Antibacterial activity against Staphylococcus epidermidis at 128 ug/mL by broth micro dilution method
# Type: functional, organism-based
row,SMILES,Activity
1,C=Cc1ccc(S(=O)(=O)OC2=C(C(=O)OCC)C(c3ccccc3)N(C(=O)CCl)C(c3ccccc3)C2)cc1 (centres undefined),inactive
2,CCOC(=O)C1=C(OS(=O)(=O)c2cccc([N+](=O)[O-])c2)CC(c2ccccc2)N(C(=O)CCl)C1c1ccccc1 (centres undefined),inactive
3,COc1cc(OC)cc(C2CC(=O)C(C)C(c3cc(OC)cc(OC)c3)N2C(=O)Cn2cnc3ccccc32)c1 (centres undefined),inactive

# System: Staphylococcus epidermidis
# Test: Antibacterial activity against methicillin-resistant Staphylococcus epidermidis at 128 ug/mL by broth micro dilution method
# Type: functional, organism-based
# Summary of the method: as §1
row,SMILES,Activity
1,C=Cc1ccc(S(=O)(=O)OC2=C(C(=O)OCC)C(c3ccccc3)N(C(=O)CCl)C(c3ccccc3)C2)cc1 (centres undefined),inactive
2,CCOC(=O)C1=C(OS(=O)(=O)c2cccc([N+](=O)[O-])c2)CC(c2ccccc2)N(C(=O)CCl)C1c1ccccc1 (centres undefined),inactive
3,COc1cc(OC)cc(C2CC(=O)C(C)C(c3cc(OC)cc(OC)c3)N2C(=O)Cn2cnc3ccccc32)c1 (centres undefined),inactive

# System: Enterococcus faecalis
# Test: Antibacterial activity against Enterococcus faecalis at 128 ug/mL by broth micro dilution method
# Type: functional, organism-based
row,SMILES,Activity
1,C=Cc1ccc(S(=O)(=O)OC2=C(C(=O)OCC)C(c3ccccc3)N(C(=O)CCl)C(c3ccccc3)C2)cc1 (centres undefined),inactive
2,COc1cc(OC)cc(C2CC(=O)C(C)C(c3cc(OC)cc(OC)c3)N2C(=O)Cn2cnc3ccccc32)c1 (centres undefined),inactive

# System: Enterococcus faecalis
# Test: Antibacterial activity against vancomycin-resistant Enterococcus faecalis at 128 ug/mL by broth micro dilution method
# Type: functional, organism-based
# Summary of the method: as §1
row,SMILES,Activity
1,C=Cc1ccc(S(=O)(=O)OC2=C(C(=O)OCC)C(c3ccccc3)N(C(=O)CCl)C(c3ccccc3)C2)cc1 (centres undefined),inactive
2,CCOC(=O)C1=C(OS(=O)(=O)c2cccc([N+](=O)[O-])c2)CC(c2ccccc2)N(C(=O)CCl)C1c1ccccc1 (centres undefined),inactive
3,COc1cc(OC)cc(C2CC(=O)C(C)C(c3cc(OC)cc(OC)c3)N2C(=O)Cn2cnc3ccccc32)c1 (centres undefined),inactive

# System: Enterococcus faecalis
# Test: Antibacterial activity against vancomycin and linezolid-resistant Enterococcus faecalis at 128 ug/mL by broth micro dilution method
# Type: functional, organism-based
# Summary of the method: as §1
row,SMILES,Activity
1,C=Cc1ccc(S(=O)(=O)OC2=C(C(=O)OCC)C(c3ccccc3)N(C(=O)CCl)C(c3ccccc3)C2)cc1 (centres undefined),inactive
2,CCOC(=O)C1=C(OS(=O)(=O)c2cccc([N+](=O)[O-])c2)CC(c2ccccc2)N(C(=O)CCl)C1c1ccccc1 (centres undefined),inactive
3,COc1cc(OC)cc(C2CC(=O)C(C)C(c3cc(OC)cc(OC)c3)N2C(=O)Cn2cnc3ccccc32)c1 (centres undefined),inactive

# System: Enterococcus faecium
# Test: Antibacterial activity against Enterococcus faecium at 128 ug/mL by broth micro dilution method
# Type: functional, organism-based
row,SMILES,Activity
1,C=Cc1ccc(S(=O)(=O)OC2=C(C(=O)OCC)C(c3ccccc3)N(C(=O)CCl)C(c3ccccc3)C2)cc1 (centres undefined),inactive
2,CCOC(=O)C1=C(OS(=O)(=O)c2cccc([N+](=O)[O-])c2)CC(c2ccccc2)N(C(=O)CCl)C1c1ccccc1 (centres undefined),inactive
3,COc1cc(OC)cc(C2CC(=O)C(C)C(c3cc(OC)cc(OC)c3)N2C(=O)Cn2cnc3ccccc32)c1 (centres undefined),inactive

# System: Enterococcus faecium
# Test: Antibacterial activity against vancomycin-resistant Enterococcus faecium at 128 ug/mL by broth micro dilution method
# Type: functional, organism-based
# Summary of the method: as §1
row,SMILES,Activity
1,C=Cc1ccc(S(=O)(=O)OC2=C(C(=O)OCC)C(c3ccccc3)N(C(=O)CCl)C(c3ccccc3)C2)cc1 (centres undefined),inactive
2,CCOC(=O)C1=C(OS(=O)(=O)c2cccc([N+](=O)[O-])c2)CC(c2ccccc2)N(C(=O)CCl)C1c1ccccc1 (centres undefined),inactive
3,COc1cc(OC)cc(C2CC(=O)C(C)C(c3cc(OC)cc(OC)c3)N2C(=O)Cn2cnc3ccccc32)c1 (centres undefined),inactive

# System: Escherichia coli
# Test: Antibacterial activity against Escherichia coli LCB0010 at 128 ug/mL by broth micro dilution method
# Type: functional, organism-based
row,SMILES,Activity
1,C=Cc1ccc(S(=O)(=O)OC2=C(C(=O)OCC)C(c3ccccc3)N(C(=O)CCl)C(c3ccccc3)C2)cc1 (centres undefined),inactive
2,CCOC(=O)C1=C(OS(=O)(=O)c2cccc([N+](=O)[O-])c2)CC(c2ccccc2)N(C(=O)CCl)C1c1ccccc1 (centres undefined),inactive
3,COc1cc(OC)cc(C2CC(=O)C(C)C(c3cc(OC)cc(OC)c3)N2C(=O)Cn2cnc3ccccc32)c1 (centres undefined),inactive

# System: Escherichia coli
# Test: Antibacterial activity against Escherichia coli LCB0011 by broth micro dilution method
# Type: functional
# Summary of the method: as §2
row,SMILES,MIC90 [µg/mL]
1,C=Cc1ccc(S(=O)(=O)OC2=C(C(=O)OCC)C(c3ccccc3)N(C(=O)CCl)C(c3ccccc3)C2)cc1 (centres undefined),128

# System: Escherichia coli
# Test: Antibacterial activity against Escherichia coli LCB0012 by broth micro dilution method
# Type: functional
# Summary of the method: as §2
row,SMILES,MIC90 [µg/mL]
1,C=Cc1ccc(S(=O)(=O)OC2=C(C(=O)OCC)C(c3ccccc3)N(C(=O)CCl)C(c3ccccc3)C2)cc1 (centres undefined),128

# System: Haemophilus influenzae
# Test: Antibacterial activity against Haemophilus influenzae by broth micro dilution method
# Type: functional
# Summary of the method: as §2
row,SMILES,MIC90 [µg/mL]
1,C=Cc1ccc(S(=O)(=O)OC2=C(C(=O)OCC)C(c3ccccc3)N(C(=O)CCl)C(c3ccccc3)C2)cc1 (centres undefined),128

# System: Escherichia coli
# Test: Antibacterial activity against Escherichia coli LCB0011 at 128 ug/mL by broth micro dilution method
# Type: functional, organism-based
row,SMILES,Activity
1,CCOC(=O)C1=C(OS(=O)(=O)c2cccc([N+](=O)[O-])c2)CC(c2ccccc2)N(C(=O)CCl)C1c1ccccc1 (centres undefined),inactive
2,COc1cc(OC)cc(C2CC(=O)C(C)C(c3cc(OC)cc(OC)c3)N2C(=O)Cn2cnc3ccccc32)c1 (centres undefined),inactive

# System: Escherichia coli
# Test: Antibacterial activity against Escherichia coli LCB0012 at 128 ug/mL by broth micro dilution method
# Type: functional, organism-based
row,SMILES,Activity
1,CCOC(=O)C1=C(OS(=O)(=O)c2cccc([N+](=O)[O-])c2)CC(c2ccccc2)N(C(=O)CCl)C1c1ccccc1 (centres undefined),inactive
2,COc1cc(OC)cc(C2CC(=O)C(C)C(c3cc(OC)cc(OC)c3)N2C(=O)Cn2cnc3ccccc32)c1 (centres undefined),inactive

# System: Pseudomonas aeruginosa
# Test: Antibacterial activity against Pseudomonas aeruginosa at 128 ug/mL by broth micro dilution method
# Type: functional, organism-based
row,SMILES,Activity
1,C=Cc1ccc(S(=O)(=O)OC2=C(C(=O)OCC)C(c3ccccc3)N(C(=O)CCl)C(c3ccccc3)C2)cc1 (centres undefined),inactive
2,CCOC(=O)C1=C(OS(=O)(=O)c2cccc([N+](=O)[O-])c2)CC(c2ccccc2)N(C(=O)CCl)C1c1ccccc1 (centres undefined),inactive
3,COc1cc(OC)cc(C2CC(=O)C(C)C(c3cc(OC)cc(OC)c3)N2C(=O)Cn2cnc3ccccc32)c1 (centres undefined),inactive

# System: Klebsiella pneumoniae
# Test: Antibacterial activity against Klebsiella pneumoniae at 128 ug/mL by broth micro dilution method
# Type: functional, organism-based
row,SMILES,Activity
1,C=Cc1ccc(S(=O)(=O)OC2=C(C(=O)OCC)C(c3ccccc3)N(C(=O)CCl)C(c3ccccc3)C2)cc1 (centres undefined),inactive
2,CCOC(=O)C1=C(OS(=O)(=O)c2cccc([N+](=O)[O-])c2)CC(c2ccccc2)N(C(=O)CCl)C1c1ccccc1 (centres undefined),inactive
3,COc1cc(OC)cc(C2CC(=O)C(C)C(c3cc(OC)cc(OC)c3)N2C(=O)Cn2cnc3ccccc32)c1 (centres undefined),inactive

# System: Haemophilus influenzae
# Test: Antibacterial activity against Haemophilus influenzae at 128 ug/mL by broth micro dilution method
# Type: functional, organism-based
row,SMILES,Activity
1,CCOC(=O)C1=C(OS(=O)(=O)c2cccc([N+](=O)[O-])c2)CC(c2ccccc2)N(C(=O)CCl)C1c1ccccc1 (centres undefined),inactive
2,COc1cc(OC)cc(C2CC(=O)C(C)C(c3cc(OC)cc(OC)c3)N2C(=O)Cn2cnc3ccccc32)c1 (centres undefined),inactive

# System: Moraxella catarrhalis
# Test: Antibacterial activity against Moraxella catarrhalis at 128 ug/mL by broth micro dilution method
# Type: functional, organism-based
row,SMILES,Activity
1,C=Cc1ccc(S(=O)(=O)OC2=C(C(=O)OCC)C(c3ccccc3)N(C(=O)CCl)C(c3ccccc3)C2)cc1 (centres undefined),inactive
2,CCOC(=O)C1=C(OS(=O)(=O)c2cccc([N+](=O)[O-])c2)CC(c2ccccc2)N(C(=O)CCl)C1c1ccccc1 (centres undefined),inactive
3,COc1cc(OC)cc(C2CC(=O)C(C)C(c3cc(OC)cc(OC)c3)N2C(=O)Cn2cnc3ccccc32)c1 (centres undefined),inactive

# System: Mycobacterium tuberculosis
# Test: Antitubercular activity against Mycobacterium tuberculosis H37Rv ATCC 27294 at 256 ug/mL by radiometric respiratory technique
# Type: functional, organism-based
row,SMILES,Activity
1,CCOC(=O)C1=C(OS(=O)(=O)c2cccc([N+](=O)[O-])c2)CC(c2ccccc2)N(C(=O)CCl)C1c1ccccc1 (centres undefined),inactive
